Calls of active or inactive are those of the source. The rule behind the calls is not given here.
How the values were obtained:
[1] = molecular target: Toll-like receptor 2 (Homo sapiens) (UniProt O60603); assay: Agonist activity at TLR2 in human THP1-Blue-CD14 cells transfected with pSEAP-NF-kappaB assessed as secreted embryonic alkaline phosphatase activity treated with PC/PG/Chol liposomes formulation at 0.1 uM after 19 hrs by quanti-blue colorimetric assay in presence of anti-mTLR2 antibody; type: functional, cell-based; details: THP-1
Sequence of Toll-like receptor 2 (Homo sapiens) (O60603 whole entry): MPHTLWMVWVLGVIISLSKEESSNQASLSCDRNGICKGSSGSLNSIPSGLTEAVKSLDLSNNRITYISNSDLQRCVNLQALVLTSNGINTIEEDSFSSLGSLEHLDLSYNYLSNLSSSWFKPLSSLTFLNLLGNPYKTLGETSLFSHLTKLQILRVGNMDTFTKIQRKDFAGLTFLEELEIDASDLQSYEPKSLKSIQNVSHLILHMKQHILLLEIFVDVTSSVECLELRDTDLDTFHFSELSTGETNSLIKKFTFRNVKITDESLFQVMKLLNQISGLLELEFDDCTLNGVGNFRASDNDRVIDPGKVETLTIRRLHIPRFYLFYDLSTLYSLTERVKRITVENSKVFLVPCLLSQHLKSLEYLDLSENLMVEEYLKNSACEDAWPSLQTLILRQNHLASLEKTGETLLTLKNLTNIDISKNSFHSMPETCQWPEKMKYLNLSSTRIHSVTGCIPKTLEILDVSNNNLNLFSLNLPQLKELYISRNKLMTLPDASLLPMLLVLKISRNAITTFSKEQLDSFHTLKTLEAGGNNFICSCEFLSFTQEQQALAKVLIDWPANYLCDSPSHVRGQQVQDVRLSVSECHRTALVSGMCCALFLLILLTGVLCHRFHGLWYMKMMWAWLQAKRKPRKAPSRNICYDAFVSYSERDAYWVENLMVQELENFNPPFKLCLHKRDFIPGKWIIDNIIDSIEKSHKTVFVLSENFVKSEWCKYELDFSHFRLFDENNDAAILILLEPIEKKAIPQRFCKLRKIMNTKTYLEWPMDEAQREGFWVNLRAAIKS
How it was run: (§1)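 TLR2 in THP1-Blue-CD14 cells was neutralised with an anti-mTLR2 monoclonal antibody (100 ng/well) for 10 min before liposome-formulated agonist was added. Cells were incubated 19 h at 37 °C, and SEAP in supernatant was read by Quanti-Blue colorimetry (2 h, 37 °C, OD 595 nm). Activity was compared with cells lacking antibody; triplicates.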

[2] = Induction of dendritic cell maturation in mouse D1 cells assessed as upregulation of CD40, CD54, CD80 and CD86 expression at 2.5 ug/ml after 48 hrs by flow cytometry in presence of polymyxin B; type: functional, cell-based
How it was run: (§2)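 D1 cells were kept in IMDM with 10% heat-decomplemented FCS, penicillin (100 IU/mL), 2 mM L-glutamine and GM-CSF (20 ng/mL). They were seeded at 2×10^5 cells/mL for 48 h, then given fresh medium with compound (DMSO/PBS 2/98) plus polymyxin B, except LPS wells, for 48 h. Cells were harvested in PBS with 2 mM EDTA, stained 20 min at 4 °C and analysed by flow cytometry.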

NKT [3] = assay: Immunostimulatory activity in activated NKT cells assessed as induction of IFNgamma production; type: functional, cell-based
[4] = molecular target: Toll-like receptor 2 (Homo sapiens) (UniProt O60603); assay: Agonist activity at TLR2 in human THP1-Blue-CD14 cells transfected with pSEAP-NF-kappaB assessed as secreted embryonic alkaline phosphatase activity treated with PBS containing 2% DMSO formulation after 19 hrs by quanti-blue colorimetric assay; type: functional, cell-based; details: THP-1
Mus musculus [5] = species: Mus musculus; assay: Immunostimulatory activity in BALB/c mouse B cells assessed as induction of cell proliferation after 3 days by [3H]-thymidine incorporation assay; type: functional
How it was run: (§3)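 B cells were purified from female BALB/c spleens by negative selection (anti-CD11b, GR1, CD4 and CD8 mAbs plus magnetic beads; >90% B cells) and seeded at 1×10^5/well. Culture was in RPMI 1640 with 10% FCS, gentamicin, 10 mM HEPES and 0.05 mM 2-mercaptoethanol, across increasing agonist doses. [3H]-thymidine was added at 48 h and cells harvested 18 h later. Stimulation index = mean cpm stimulated / unstimulated; triplicates.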

[6] = molecular target: Toll-like receptor 2 (Homo sapiens) (UniProt O60603); assay: Agonist activity at TLR2 in human HEK-Blue-2 cells; type: functional, cell-based
NKT [7] = assay: Immunostimulatory activity in activated NKT cells assessed as induction of IL-4 production; type: functional, cell-based
Mus musculus [8] = species: Mus musculus; assay: Immunostimulatory activity in BALB/c mouse splenocytes assessed as induction of cell proliferation up to 1000 ng/ml after 3 days by [3H]-thymidine incorporation assay; type: functional; details: Splenocyte
How it was run: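 Spleen cells from female BALB/c mice (2×10^5/well) were cultured with agonist at 0–1000 ng/mL in RPMI 1640 containing 10% FCS, gentamicin, 10 mM HEPES and 0.05 mM 2-mercaptoethanol. [3H]-thymidine was added after 48 h, with harvest 18 h later. Result is a stimulation index (mean cpm stimulated / unstimulated) from triplicate wells.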

NKT [9] = assay: Immunostimulatory activity in activated NKT cells assessed as induction of cell proliferation in presence of mAb directed CD1d molecules; type: functional, cell-based
Mus musculus [10] = species: Mus musculus; assay: Immunostimulatory activity in BALB/c mouse splenocytes assessed as induction of TNFalpha secretion after 30 hrs by double-sandwich ELISA; type: functional; details: Splenocyte
How it was run: (§4)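 BALB/c splenocytes (2×10^5/well) were exposed to increasing agonist doses in supplemented RPMI 1640. Supernatants were collected at 30 h, stored at −20 °C, and assayed by double-sandwich ELISA. Values are pg/mL, mean of duplicates; detection limit 15 pg/mL for both IL-6 and TNF-α.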

Mus musculus [11] = species: Mus musculus; assay: Immunostimulatory activity in BALB/c mouse splenocytes assessed as induction of IL-6 secretion after 30 hrs by double-sandwich ELISA; type: functional; details: Splenocyte; how it was run: as §4
[12] = molecular target: Toll-like receptor 2 (Homo sapiens) (UniProt O60603); assay: Agonist activity at TLR2 in human THP1-Blue-CD14 cells transfected with pSEAP-NF-kappaB assessed as secreted embryonic alkaline phosphatase activity treated with PC/PG/Chol liposomes formulation after 19 hrs by quanti-blue colorimetric assay; type: functional, cell-based; details: THP-1
How it was run: (§5)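 THP1-Blue-CD14 cells were grown in RPMI 1640 with glucose (4.5 mg/mL) and 10% endotoxin-free FBS at 37 °C, 5% CO2. They were plated at 1.5×10^6 cells/mL and exposed to compounds formulated in PC/PG/Chol liposomes for 19 h at 37 °C. Supernatant was then mixed with Quanti-Blue reagent for 2 h at 37 °C and OD read at 595 nm. Controls were LPS (positive) and blank PC/PG/cholesterol (80/20/50) liposomes (negative); triplicates.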

[13] = Induction of dendritic cell maturation in mouse D1 cells assessed as upregulation of CD40, CD54, CD80 and CD86 expression at 2.5 ug/ml after 48 hrs by flow cytometry relative to Pam3CAG; type: functional, cell-based; how it was run: as §2
Mus musculus [14] = species: Mus musculus; assay: Immunostimulatory activity in BALB/c mouse B cells assessed as induction of cell proliferation at 0.001 ug/ml after 3 days by [3H]-thymidine incorporation assay relative to Pam2CAG; type: functional; how it was run: as §3
[15] = molecular target: Toll-like receptor 2 (Homo sapiens) (UniProt O60603); assay: Agonist activity at TLR2 in human THP1-Blue-CD14 cells transfected with pSEAP-NF-kappaB assessed as secreted embryonic alkaline phosphatase activity after 19 hrs by quanti-blue colorimetric assay relative to 10 uM of Pam3CAG; type: functional, cell-based; details: THP-1; how it was run: as §5
[16] = molecular target: Toll-like receptor 2 (Homo sapiens) (UniProt O60603); assay: Agonist activity at TLR2 in human THP1-Blue-CD14 cells transfected with pSEAP-NF-kappaB assessed as secreted embryonic alkaline phosphatase activity after 19 hrs by quanti-blue colorimetric assay relative to 0.1 uM of Pam2CAG; type: functional, cell-based; details: THP-1; how it was run: as §5
[17] = Induction of dendritic cell maturation in mouse D1 cells assessed as upregulation of CD40, CD54, CD80 and CD86 expression at 2.5 ug/ml after 48 hrs by flow cytometry relative to Pam2CAG; type: functional, cell-based; how it was run: as §2
Mus musculus [18] = species: Mus musculus; assay: Immunostimulatory activity in BALB/c mouse B cells assessed as induction of cell proliferation at 0.001 ug/ml after 3 days by [3H]-thymidine incorporation assay relative to Pam3CAG; type: functional; how it was run: as §3
[19] = molecular target: Toll-like receptor 2 (Homo sapiens) (UniProt O60603); assay: Agonist activity at TLR2 in human THP1-Blue-CD14 cells transfected with pSEAP-NF-kappaB assessed as secreted embryonic alkaline phosphatase activity treated with PC/PG/Chol liposomes formulation at 10 uM after 19 hrs by quanti-blue colorimetric assay in presence of anti-mTLR2 antibody; type: functional, cell-based; details: THP-1; how it was run: as §1

SMILES | Activity [1] | Activity [2] | Activity (NKT [3]) | Activity [4] | Activity (Mus musculus [5]) | Activity [6] | Activity (NKT [7]) | Activity (Mus musculus [8]) | Activity (NKT [9]) | Activity (Mus musculus [10]) | Activity (Mus musculus [11]) | Activity [12] | Activity [13] | Activity (Mus musculus [14]) | fold change (FC) [15] | Activity [16] | Activity [17] | Activity (Mus musculus [18]) | Activity [19]
CCCCCCCCCCCCCCCC(=O)OC[C@H](CSC[C@H](N)C(=O)N[C@@H](C)C(=O)NCC(=O)O)OC(=O)CCCCCCCCCCCCCCC | Active | Active | inactive | Active | Dose-dependent effect | Active | inactive | Active | Active | Dose-dependent effect | Dose-dependent effect | Active |  |  |  |  |  |  | 
CCCCCCCCCCCCCCCC(=O)OC[C@H](CSC[C@H](N)C(=O)NCCO[C@H]1O[C@@H]([C@H](O)CO)[C@H](O)[C@H]1O)OC(=O)CCCCCCCCCCCCCCC | Active | Active | inactive | Active | Dose-dependent effect | Active | inactive | Active | Active | Dose-dependent effect | Dose-dependent effect | Active | Active | Active | 100 | Active | Active | Active | 
CCCCCCCCCCCCCCCC(=O)OC[C@H](CSC[C@H](N)C(=O)NCCO[C@H]1O[C@H](CO)[C@H](O)[C@H](O)[C@H]1O)OC(=O)CCCCCCCCCCCCCCC | Active | Active | inactive | Active | Dose-dependent effect | Active | inactive | Active | Active | Dose-dependent effect | Dose-dependent effect | Active | Active | Active | 100 | Active | Active | Active | 
CCCCCCCCCCCCCCCC(=O)N[C@@H](CSC[C@@H](COC(=O)CCCCCCCCCCCCCCC)OC(=O)CCCCCCCCCCCCCCC)C(=O)N[C@@H](C)C(=O)NCC(=O)O |  | Active | inactive | Active | Dose-dependent effect | Active | inactive | Active | Active | Dose-dependent effect | Dose-dependent effect | Active |  |  |  |  |  |  | inactive

Source: ChEMBL document CHEMBL2010792, “Novel glycolipid TLR2 ligands of the type Pam2Cys-α-Gal: synthesis and biological properties” (Eur J Med Chem, 2012)
